Screening results (PubChem BioAssay)
In the library only some 2.1% were active in any assay of this set; here they are far more common.
RORa activator: activators of human nuclear receptor RORA | P35398 | CHO-K1 Gal4-RORA LBD luciferase reporter, luminescence; percent increase over mock-subtracted basal signal | activation, % at 10 µM | 1.5% of 65,000 active | AID 560;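 active means activation above the mean of all tested compounds plus 3 SD, cut at about 49% in these data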;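 further: 0% = DMSO-treated RORA cells and 100% = added signal equal to DMSO minus mock-transfected cells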
E coli RNAP: inhibitors of Escherichia coli RNA polymerase. P0A8V2. E. coli RNA polymerase, fluorescence transcription assay. inhibition, %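 (tested at 10 µM)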. 0.2% of 62,000 active; in the data active means inhibition above about 20%;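 further: 0% = enzyme without compound and 100% = no enzyme blank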
TNAP act mid DEA: activates human TNAP at intermediate phosphate acceptor concentration. 64,000 tested, under 10 active. activation factor at 20 µM. P05186. purified TNAP, CDP-star luminescence, 100 mM DEA, 30 min; active compounds read high; scale: 0 levamisole-inhibited, 1 vehicle-only enzyme;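 active means activation factor of at least 2 at 20 µM, relative to controls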
MT1-MMP txn act: MT1-MMP promoter transcription activation; HT1080 MT1-MMP promoter luciferase reporter, luminescence, overnight; active compounds read high; activation factor at 10 µM; 0.16% of 86,000 active;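 active means activation factor of at least 2 for MT1-MMP transcription at 10 µM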
SF-1 act: activators of human nuclear receptor SF-1 | Q13285 | CHO-K1 Gal4-SF-1 LBD luciferase reporter; % increase over DMSO SF-1-specific signal | activation, % at 10 µM | 1.9% of 65,000 active | AID 522;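 active means activation above the mean activation of all tested compounds plus 3 SD, cut at about 50% in these data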
Target sequence (Q13285 whole entry, looked up, the tested form may be a part): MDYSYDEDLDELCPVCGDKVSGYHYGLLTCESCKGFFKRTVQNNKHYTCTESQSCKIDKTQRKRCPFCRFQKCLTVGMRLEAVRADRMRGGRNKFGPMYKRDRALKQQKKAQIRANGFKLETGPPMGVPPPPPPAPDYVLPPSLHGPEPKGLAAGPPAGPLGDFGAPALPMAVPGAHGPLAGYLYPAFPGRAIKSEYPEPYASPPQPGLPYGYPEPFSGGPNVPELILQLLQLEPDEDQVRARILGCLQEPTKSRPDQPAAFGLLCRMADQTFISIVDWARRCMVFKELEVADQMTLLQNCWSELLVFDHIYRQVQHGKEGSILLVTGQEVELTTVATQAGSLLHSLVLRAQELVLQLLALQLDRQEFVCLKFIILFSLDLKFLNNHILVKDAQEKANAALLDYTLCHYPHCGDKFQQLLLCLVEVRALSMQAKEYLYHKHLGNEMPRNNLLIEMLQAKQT
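material = CHO-K1 cells with Gal4–hSF-1 LBD chimera plus Gal4-driven luciferase | compound = 10 µM single point, 1% DMSO | incubation = 20 h compound exposure at 37 °C after 1 h cell settling | measured by = SteadyLite luciferase luminescence | evaluation = percent activation relative to DMSO median and mock-transfected background | control set = DMSO negative control and −SF1 background wells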
The depositor's hits bear a star; . = no result shown.

SMILES	RORa activator	E coli RNAP	TNAP act mid DEA	MT1-MMP txn act	SF-1 act
O=C(CN1C(=O)NC2NC(=O)NC21)NC1CCCCC1 (stereo unspecified)	-6	.	.	.	8
O=C(Nc1nc2c(s1)CCCC2)c1cc2n(n1)C(C(F)(F)F)CC(C1CC1)N2 (stereo unspecified)	118*	.	1	1.7	56*
CCCc1cc(C(=O)NCc2cccs2)no1	37	8	0.9	1.6	50*
CCc1ccc(OCC(=O)Nc2ccc(-c3nc4ccccc4o3)c(O)c2)cc1	-8	6	1	1	49
CC(=O)c1ccc(NC(=O)c2cccs2)cc1	.	.	.	1.3	.
Cc1cc(Cl)c(S(=O)(=O)N2CCN(c3ccc(F)cc3)CC2)cc1OCC(=O)NC1CCCCC1	.	.	.	1.2	.
CCCCc1c(C)c2ccc(OCC(C)=O)cc2oc1=O	20	-11	0.9	1.3	74*
Cc1ccccc1-c1nc2ccccc2[nH]1	.	.	.	2*	.
COc1ccc(OC)c(C(C)NC=O)c1 (stereo unspecified)	-24	5	0.9	1.1	-12
CCOC(=O)Cc1csc(NC(=O)c2ccoc2C)n1	28	6	1	1.4	6
O=C(Nc1ccc2c(c1)OCO2)c1cccs1	26	4	0.9	1.4	61*
O=C(Nc1cccc(F)c1)c1ccc2c(c1)OCO2	31	4	0.9	1.1	62*
Cc1cc2n(n1)C(c1ccc(N(C)C)cc1)Nc1ccccc1-2 (stereo unspecified)	13	-8	0.9	1.3	75*
O=C(COC(=O)c1cnccn1)NCc1ccccc1	.	.	.	1.2	.
CCOc1ccc2nc(SCC(=O)c3cccs3)sc2c1	26	.	0.8	1.3	54*
CC1C(=O)CCN(C(C)(C)C)C1C (stereo unspecified)	.	.	.	1.1	.
COC(=O)Nc1ccc(Oc2ccccc2)cc1	-6	3	0.9	1.1	4
Cc1cc(NC(=O)COC(=O)c2cc3c(s2)CCC(C)C3)no1 (stereo unspecified)	-3	7	0.9	1.2	5
NC(=O)c1cc(Cc2ccccc2)sc1NC(=O)c1ccco1	80*	7	0.9	1.5	140*
COc1nc(-c2ccccc2)ccc1-c1noc(COc2ccccc2)n1	-10	.	0.9	1	-11
COCC(C)NC(=O)COc1ccc(Cl)cc1Cl (stereo unspecified)	0	8	1	1.1	-8
Cc1csc(NC(=O)c2cnc3ccccn3c2=O)n1	34	-1	1	1.3	61*
Cn1cc(Cl)c(-c2nc3ccccc3[nH]2)n1	56*	7	0.9	1.2	44
CC1CN(C2CCN(S(=O)(=O)c3ccc(F)cc3)CC2)CC(C)O1 (stereo unspecified)	.	.	.	1.2	.
O=c1c(-c2ccccc2)n[nH]c2ccccc12	31	8	1	1.1	75*
SMILES	RORa activator	E coli RNAP	TNAP act mid DEA	MT1-MMP txn act	SF-1 act
O=C(Nc1nc2c(ccc3ccccc32)s1)c1ccco1	59*	1	0.9	2.3*	63*
CC1CN(C2CCN(S(=O)(=O)c3ccccc3)CC2)CC(C)O1 (stereo unspecified)	-20	22*	0.9	1.1	-6
Cn1c(=O)c2cc(S(=O)(=O)NCCC(=O)NCC3CCCO3)ccc2n(C)c1=O (stereo unspecified)	15	3	1	1.2	-14
Cn1c(=O)c(C(=O)Nc2ccccn2)c(O)c2ccccc21	-14	-1	1	0.5	-30
CC(=NCCCn1ccnc1)c1c(-c2ccccc2)[nH]n(-c2nc3ccccc3s2)c1=O	.	.	.	1.1	.
CCc1ccc(NC(=O)Nc2cccs2)cc1	-21	3	0.9	1.4	-2
Cc1ccc(C(=O)Nc2nc3ccccc3n2CCN2CCCC2)cc1	62*	3	1	1.8	38
O=C(CSc1nc2ccccc2s1)Nn1cnnc1	-10	7	0.9	1	-8
COCCCn1c(C)nc2c(c1=O)c1nc3ccccc3nc1n2CCc1ccccc1	5	7	0.9	0.9	-7
Cn1nnnc1Sc1nc(-c2cccnc2)nc2ccccc12	-1	1	0.9	1.1	7
CC(C)Oc1ccc(C2/C(=C(/O)c3ccc(F)cc3)C(=O)C(=O)N2CCCN(C)C)cc1 (stereo unspecified)	9	2	0.9	1	4
Cn1c(N)c(C(=O)CSc2ccc3c(c2)OCCO3)c(=O)n(C)c1=O	4	.	0.9	1.1	10
Cc1oc(C(C)(C)C)cc1C(=O)Nc1ccc2c(c1)OCCO2	64*	10	0.9	1.8	57*
CN=c1scc(C)n1/N=C/c1ccc(O)c(O)c1O	.	.	.	0.9	.
Cc1cc(NCCOCCO)n2ncc(-c3ccc(Cl)cc3)c2n1	89*	.	0.9	1.2	9
CCCC1(C(=O)OC)C=C2C(=C(c3ccccc3)C(=O)C2C)CN1 (stereo unspecified)	.	.	.	1.2	.
Nc1cc(C2CCCC2)nn1-c1ccccc1	62*	1	0.9	1.5	49
COc1cc(-c2noc(CCCC(=O)NCc3ccccc3)n2)cc(OC)c1OC	.	.	.	1.1	.
Cc1ccc(OCc2ccc(C(=O)N3CCOCC3)cc2)cc1C	52*	3	0.9	1.4	46
O=C(CCc1ccccc1)Nc1ccc2c(c1)OCCO2	.	.	.	1.2	.
O=C(c1ccc2c(c1)OCCCO2)c1cccs1	22	6	0.9	1.4	54*
Cc1ccc(-c2nc(C#N)c(NCc3ccco3)o2)cc1	89*	-10	0.9	1.4	6
CCOc1ccc(N2C(=O)CC(N3CC(C)OC(C)C3)C2=O)cc1 (stereo unspecified)	-12	3	0.9	1	9
COc1ccc(CN(C(=O)CSc2nnc(-c3c[nH]c4ccccc34)o2)c2ccc(F)cc2)cc1OC	.	.	.	1.7	.
COCCn1c(C(=O)N(C)C)cc2c1C[C@H]1CN(C(=O)c3ccccc3)[C@@](Cc3ccc(OC)cc3)(C(=O)OC)[C@@H]21	.	.	.	1.2	.
COC(=O)c1ccc(C23CC4(C2)[C@H](CN(CC2CCCCC2)[C@@H]4c2ccccc2)C3c2ccc(Cl)nc2)cc1 (stereo partly specified)	.	.	.	1.2	.
Cc1ccc2nc(Cc3ccc(N)cc3)oc2c1	39	4	1	1.6	68*
CCn1c(=O)cc(OCC(=O)Nc2ccccc2C#N)c2ccccc21	14	2	0.9	1.2	8
c1ccc(-c2onc3cc4c(cc23)OCCO4)cc1	74*	-2	0.9	1.6	28
COc1cc2c(cc1OC)CN(C(=O)c1ccc(OC)c(S(=O)(=O)N3CCOCC3)c1)CC2	0	4	0.9	1.2	9
